{"source": "ChEMBL document CHEMBL4382192", "about": "“Discovery of a potent dual ALK and EGFR T790M inhibitor” (Eur J Med Chem, 2017)", "key": {"[1]": {"target": "Discoidin domain-containing receptor 2 (Homo sapiens) (UniProt Q16832)", "experiment": "Binding affinity to wild-type human partial length DDR2 (V555 to E855 residues) expressed in mammalian expression system assessed as residual binding level at 1 uM by Kinomescan method relative to control"}, "[2]": {"target": "STE20-like serine/threonine-protein kinase (Homo sapiens, UniProt Q9H2G2)", "experiment": "Inhibition of recombinant full length GST-tagged human SLK expressed in baculovirus expression system by LanthaScreen assay"}, "[3]": {"target": "Mitogen-activated protein kinase 14 (Homo sapiens) (UniProt Q16539)", "experiment": "Binding affinity to wild-type human full length p38-alpha (M1 to S360 residues) expressed in bacterial expression system assessed as residual binding level at 1 uM by Kinomescan method relative to control"}, "[4]": {"target": "Serine/threonine-protein kinase 10 (Homo sapiens) (UniProt O94804)", "experiment": "Binding affinity to wild-type human partial length LOK (E16 to V314 residues) expressed in bacterial expression system assessed as residual binding level at 1 uM by Kinomescan method relative to control"}, "[5]": {"target": "Dual specificity mitogen-activated protein kinase kinase 3 (Homo sapiens) (UniProt P46734)", "experiment": "Binding affinity to wild-type human full length MEK3 (M1 to S318 residues) expressed in mammalian expression system assessed as residual binding level at 1 uM by Kinomescan method relative to control", "outline": "(§1)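 Single-point kinome-wide KINOMEscan binding panel, test compound at 1 μM, run by the provider's standard protocol.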"}, "[6]": {"target": "Mitogen-activated protein kinase 9 (Homo sapiens) (UniProt P45984)", "experiment": "Binding affinity to wild-type human full length JNK2 (M1 to Q382 residues) expressed in mammalian expression system assessed as residual binding level at 1 uM by Kinomescan method relative to control", "outline": "as §1"}, "[7]": {"target": "Homeodomain-interacting protein kinase 3 (Homo sapiens) (UniProt Q9H422)", "experiment": "Binding affinity to wild-type human partial length HIPK3 (M153 to N562 residues) expressed in mammalian expression system assessed as residual binding level at 1 uM by Kinomescan method relative to control"}, "[8]": {"target": "Casein kinase II subunit alpha' (Homo sapiens) (UniProt P19784)", "experiment": "Binding affinity to wild-type human full length CSNK2A2 (M1 to R350 residues) expressed in mammalian expression system assessed as residual binding level at 1 uM by Kinomescan method relative to control"}, "[9]": {"system": "Epidermal growth factor receptor (Homo sapiens), P00533 [T790M]", "experiment": "Binding affinity to human partial length EGFR T790M mutant (R669 to G1022 residues) expressed in mammalian expression system assessed as residual binding level at 1 uM by Kinomescan method relative to control", "outline": "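Kinome-wide selectivity panel run by the KINOMEscan method, with the test compound at a single concentration of 1 μM. Wild-type and mutant kinases were profiled in the same screen.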"}, "[10]": {"target": "3-phosphoinositide-dependent protein kinase 1 (Homo sapiens) (UniProt O15530)", "experiment": "Binding affinity to wild-type human full length PDPK1 (M1 to Q556 residues) expressed in bacterial expression system assessed as residual binding level at 1 uM by Kinomescan method relative to control", "outline": "as §1"}, "[11]": {"target": "Mitogen-activated protein kinase kinase kinase 11 (Homo sapiens) (UniProt Q16584)", "experiment": "Binding affinity to wild-type human partial length MLK3 (I77 to W399 residues) expressed in bacterial expression system assessed as residual binding level at 1 uM by Kinomescan method relative to control"}, "[12]": {"target": "Ephrin type-A receptor 5 (Homo sapiens) (UniProt P54756)", "experiment": "Binding affinity to wild-type human partial length EPHA5 (T627 to V930 residues) expressed in bacterial expression system assessed as residual binding level at 1 uM by Kinomescan method relative to control"}, "[13]": {"target": "Cyclin-dependent kinase 3 (Homo sapiens) (UniProt Q00526)", "experiment": "Binding affinity to wild-type human full length CDK3 (M1 to H305 residues) expressed in bacterial expression system assessed as residual binding level at 1 uM by Kinomescan method relative to control"}, "[14]": {"experiment": "Metabolic stability in rat liver microsomes assessed as parent compound remaining at 1 uM after 30 mins in presence of NADPH by LC/MS/MS analysis", "format": "ADME, Microsome", "settings": "read-out: Stability", "outline": "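Compound at 1 μM final with 0.5 mg/mL microsomal protein in 100 mM phosphate buffer pH 7.4 at 37 °C, started by adding an NADPH-regenerating system. Reactions were quenched with cold acetonitrile at 0 and 30 min and spun down. Supernatant was analysed by LC-MS/MS. The 0-min sample, quenched before NADPH addition, was set as 100%, and percent parent remaining came from peak areas.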"}, "[15]": {"target": "Ribosomal protein S6 kinase alpha-4 (Homo sapiens) (UniProt O75676)", "experiment": "Binding affinity to wild-type human partial length C-terminal RPS6KA4 kinase domain 2 (M375 to T705 residues) expressed in mammalian expression system assessed as residual binding level at 1 uM by Kinomescan method relative to control"}}}
{"smiles": "C=CC(=O)Nc1cc(Nc2ncc(Cl)c(Nc3ccccc3S(=O)(=O)C(C)C)n2)c(OC)cc1N(C)CCN(C)C", "values": [{"measurement": "Activity", "setting": "[1]", "result": 77, "unit": "%"}, {"measurement": "IC50", "setting": "[2]", "result": 0.058, "unit": "µM"}, {"measurement": "Activity", "setting": "[3]", "result": 92, "unit": "%"}, {"measurement": "Activity", "setting": "[4]", "result": 0, "unit": "%"}, {"measurement": "Activity", "setting": "[5]", "result": 52, "unit": "%"}, {"measurement": "Activity", "setting": "[6]", "result": 68, "unit": "%"}, {"measurement": "Activity", "setting": "[7]", "result": 87, "unit": "%"}, {"measurement": "Activity", "setting": "[8]", "result": 100, "unit": "%"}, {"measurement": "Activity", "setting": "[9]", "result": 0, "unit": "%"}, {"measurement": "Activity", "setting": "[10]", "result": 94, "unit": "%"}, {"measurement": "Activity", "setting": "[11]", "result": 82, "unit": "%"}, {"measurement": "Activity", "setting": "[12]", "result": 88, "unit": "%"}, {"measurement": "Activity", "setting": "[13]", "result": 94, "unit": "%"}, {"measurement": "remaining at 0.5 h, 1 µM", "setting": "[14]", "result": 11, "unit": "%"}, {"measurement": "Activity", "setting": "[15]", "result": 100, "unit": "%"}]}
